The entries come from a sample that favours hits as a whole.
p-CIP stab down: p/CIP-EGFP fusion destabilizers, primary screen, fluorescence, F442A cells; decrease of EGFP signal, % at 10 µM; 290,000 compounds, 0.01% hits; 16 h; AID 1984, 2009;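 active means EGFP signal decrease of at least 30% at 10 µM or well 3 SD below plate mean, unless failing retest; inactive means the rest, including hits failing retest or dose response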
Dynein cargo inh: inhibitors of GR-EGFP nuclear translocation, primary screen, dynein cargo transport inhibitor project, imaging, high-content, 3617.4 mouse cells; AID 1381, 2008; 220,000 compounds, 0.47% hits; test concentration mostly 20 µM; stimulated with dexamethasone, 1 µM; stronger effect = lower value; z-score, hits read low;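 active means plate z-score of nuclear minus cytoplasmic receptor signal below a set negative limit, without overly bright fluorescence or cell loss, cut at about -3.5 in these data, passing the limit was not always enough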;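 further: z-score of nuclear minus cytoplasmic ring GR-EGFP intensity difference per well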
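Also added – dexamethasone, 1.0 µM final · Buffer or medium – tet-free, stripped-serum medium · Schedule – induction 48 h, compound 1 h, agonist 30 min · Detection – formaldehyde fixation, Hoechst nuclear stain, 10x automated fluorescence imaging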
CHOP inhibitor: inhibitors of CHOP promoter induction, primary screen, cell-based, unfolded protein response, luciferase reporter. CHO-K1 CHOP-promoter luciferase, tunicamycin-induced, 15-18 h. inhibition, % at 10 µM. 220,000 compounds, 3.8% hits;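 active means compounds that reduced the stress-induced luciferase reporter signal by more than about 70% of percent inhibition, limit read from the data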;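 further: 0% = tunicamycin plus vehicle and 100% = wells without tunicamycin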
Beta2AR agonist: beta2AR agonists driving receptor internalization, primary screen, cell-based, FAP fluorogen, flow cytometry | Am2.2-beta2AR cells | AID 504454, 2011 | Beta-2 adrenergic receptor (Homo sapiens), P07550 | response, % (no concentration beside the values) | 340,000 compounds, 0.43% hits;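 active means response above a set limit, near 3 SD of response in nonfluorescent compounds, cut at about 42% in these data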
Target sequence (P07550 whole entry, looked up): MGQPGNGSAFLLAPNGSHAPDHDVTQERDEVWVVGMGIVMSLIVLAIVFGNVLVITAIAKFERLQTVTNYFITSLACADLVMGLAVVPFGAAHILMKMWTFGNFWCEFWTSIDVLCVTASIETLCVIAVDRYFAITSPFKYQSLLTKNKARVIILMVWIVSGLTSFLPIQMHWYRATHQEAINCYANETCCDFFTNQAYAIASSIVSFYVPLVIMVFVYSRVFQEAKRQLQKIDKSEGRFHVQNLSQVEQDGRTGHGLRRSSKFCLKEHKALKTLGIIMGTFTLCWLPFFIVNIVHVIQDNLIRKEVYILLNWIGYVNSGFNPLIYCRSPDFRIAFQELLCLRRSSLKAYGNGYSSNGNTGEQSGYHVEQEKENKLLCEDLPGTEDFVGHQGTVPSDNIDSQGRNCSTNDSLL
XBP1 UPR activ: activators of adaptive XBP1 UPR arm, primary screen, cell-based, CHO-XBP1 luciferase reporter, luminescence, uHTS. AID 463104, 2010. IRE1-XBP1 UPR activation; percent of tunicamycin response, DMSO as zero. 330,000 compounds, 0.33% hits. activation, % at 20 µM;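 active means versus positive control, 20 µM dose yields 30% or more activation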;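 further: 100% = tunicamycin at 10 µg/mL and 0% = DMSO only wells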
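Material – CHO cell line with stable XBP1 luciferase reporter · Buffer or medium – F12 plus 10% FBS · Compound – single point, 20 µM final compound, 1% DMSO · Schedule – 16-18 h cell attachment at 37 °C, then 6 h compound exposure · Signal – Steady-Glo luminescence read · Benchmarks – high control tunicamycin 10 µg/mL final, low control DMSO vehicle only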
CHOP UPR activ: activators of apoptotic CHOP UPR arm, primary screen, cell-based, CHO-CHOP luciferase reporter, luminescence, uHTS; UPR activation; percent of tunicamycin response over DMSO baseline; activation, % at 10 µM; 330,000 compounds, 0.34% hits;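 active means at 10 µM dose, activation of 40% or more, normalized to positive control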;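 further: 100% = tunicamycin at 10 µg/mL and 0% = DMSO alone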
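Material: CHO-CHOP cells, stable luciferase reporter of PERK-eIF2a-CHOP signalling; quantity: 500 reporter cells seeded per well; buffer or medium: F12 medium containing 10% fetal bovine serum; compound: one dose, 10 µM in 0.5% DMSO; incubation: 6 h compound treatment, 37 °C; measured by: Steady-Glo luciferase luminescence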
Starred values were filed as active, the others as inactive; i = inactive; / = not tested or not shown; ! = not active in a repeat.

SMILES	p-CIP stab down	Dynein cargo inh	CHOP inhibitor	Beta2AR agonist	XBP1 UPR activ	CHOP UPR activ
O=C1N/C(=C/c2ccc(N3CCCC3)cc2)C(=O)N1c1ccccc1	0	1.5	10	12	0	12
COc1ccccc1N1CCN(C(=O)c2ccc(S(=O)(=O)N3CCCCCC3)cc2)CC1	-7	2.1	14	5	-5	0
CCOc1ccc(OCCOc2ncnc3ccccc23)cc1	-4	1.2	-12	-1	-2	-1
O=[N+]([O-])c1ccc(-c2nc(NCc3ccccc3)c3ccccc3n2)cc1	-7	-0.022	90*	2	-2	2
CCOC(=O)c1ccc(NC(=O)CN(C)S(=O)(=O)c2ccc(Br)s2)cc1	0	-0.41	77*	-5	-1	-1
O=C(Nc1ccc(-c2nc3ccccc3s2)c(O)c1)C1=COCCO1	-3	i	72*	8	8	3
COc1c(C(O)CC(C)C)ccc2c1C(=O)OCc1cc(C)cc(O)c1O2 (stereo unspecified)	4	-0.66	24	-2	-3	0
COc1ccc(C(=O)/C=C/c2ccc(O)cc2)c(O)c1CC=C(C)C	-1	0.17	79*	5	-3	1
Cc1cccc(C(=O)CC(=O)c2cc(Cl)ccc2O)c1	-5	-1.6	108*	8	5	13
CCOC(=O)c1c(C)[nH]c2ccc(O)cc12	2	-0.19	11	5	1	0
C=CCn1c(-c2ccc3ncccc3c2)n[nH]c1=S	-4	-0.56	-1	6	1	-1
CC1(C)NC(=O)N(CC(=O)N2CCN(c3cccc(C(F)(F)F)c3)CC2)C1=O	/	/	/	1	-1	-1
O=C1c2cccc3cccc(c23)C(=O)N1OS(=O)(=O)c1ccccc1	-7	2.6	32	-1	4	-2
Cc1nc2ccccc2cc1OCc1ccc(Cl)cc1	-20	/	83*	3	6	8
CCc1ccc2nc3sc(C(=O)N4CCc5ccccc54)c(N)c3cc2c1	9	-2.3	1	/	9	6
CCOc1ccc(NC(=O)C(CC)NC(=O)c2ccccc2CO)cc1 (stereo unspecified)	-4	0.11	76*	-10	-2	-1
Cc1cc(N/N=C/c2cccc(Cl)c2)nc(NCc2ccccc2)n1	5	0.07	50	10	-3	1
CCc1cccc2c(C(=O)Cn3nnc(-c4ccc(OC)c(OC)c4)n3)c[nH]c12	-14	0.2	72*	8	-3	-1
COc1ccc(NC(=O)CSc2nnc(NC(=O)c3ccc(S(=O)(=O)N4CCOCC4)cc3)s2)cc1	3	1.8	2	7	1	-1
Oc1[nH]c2ccc(Br)cc2c1N=NC(=S)NCC1CCCO1 (stereo unspecified)	-22	0.54	94*	-11	5	-2
O=C(CN1CCN(Cc2ccccc2)CC1)Nc1cccc(C(F)(F)F)c1	8	1.5	31	3	-1	-1
CCC(C)(C)c1ccc(Oc2cccc(C(=O)O)c2)cc1	6	-0.045	-11	-28	-4	2
COc1cccc(-n2c(SCC(N)=O)nc3c([nH]c4ccccc43)c2=O)c1	7	-0.53	-20	4	2	0
CCc1ccc2[nH]c(=O)c(CN(Cc3nnnn3C3CCCC3)C3CCCCC3)cc2c1	-6	-0.78	78*	-2	2	0
COc1ccc(N2C(=O)C(Cl)=C(N3CCN(Cc4ccccc4)CC3)C2=O)cc1	-1	-0.72	78*	-4	/	/
SMILES	p-CIP stab down	Dynein cargo inh	CHOP inhibitor	Beta2AR agonist	XBP1 UPR activ	CHOP UPR activ
Cc1nnc(SCC(=O)NCCc2ccccc2)s1	15	-0.56	-8	-1	-2	-1
N=c1c2c(ncn1Cc1ccco1)Oc1c(ccc3ccccc13)C2c1ccccc1 (stereo unspecified)	-9	-0.51	89*	23	6	2
CC1(C)NC(=O)NC2(C)NC(=O)NC(C)(C)C12 (stereo unspecified)	-4	0.98	32	7	0	8
CC(=O)c1ccc(NC(=O)N[C@@H](CC(C)C)C(=O)O)cc1	-3	-0.5	72*	7	-4	0
O=S(=O)(NC1CCCC1)c1cc(F)ccc1F	-19	/	/	0	1	0
C#CCSc1n[nH]c(-c2ccco2)n1	-10	0.64	3	-226	-3	-2
Cc1cc(C)n(-c2ccc3cccc(NS(C)(=O)=O)c3n2)n1	-4	-0.57	74*	1	1	-4
Cc1cc(C(=O)OCC(=O)N2CCc3ccccc32)c(C)o1	-5	-0.2	82*	-11	6	6
COc1ccc(-c2csc(NC(=S)NC(=O)c3ccco3)n2)cc1Br	-2	/	/	-7	9	1
Oc1ccc(CN2CCCCC2)c2cccnc12	5	1	9	0	17	7
CN(C)S(=O)(=O)c1ccc(-c2csc(N/N=C/c3ccco3)n2)cc1	-15	0.57	69	25	-5	2
C#CCOCCOCCOCCNc1nc(N2CCN(C(=O)CCCCCCCCCCNC(=O)[C@@H](CCSC)n3cc(CCO)nn3)CC2)nc(N2CCN(C(=O)CCCCCCCCCCNC(=O)[C@H]([C@@H](C)CC)n3cc(CCCCN=C(N)N)nn3)CC2)n1	/	/	/	78*	0	2
O=C1CCCc2c1cc(C(=O)NCc1ccco1)c(=O)n2-c1ccc(Cl)cc1	-11	0.3	-8	2	0	3
Cc1c(C)n2c(SCC(=O)N3CC(C)OC(C)C3)nnc2[nH]c1=O (stereo unspecified)	/	/	/	0	-1	-2
O=C(CSc1ccc(-c2ccco2)nn1)Nc1ccc(F)cc1F	4	/	/	0	-3	0
CCc1ccc(-c2csc(-c3c[nH]c4ccccc34)n2)cc1	-16	0.41	86*	6	2	9
CCOC(=O)Cc1cc(-c2ccc(OC)cc2)nc2ccc3ccccc3c12	-4	0.21	23	-2	-2	1
Cc1cccc(NC(=O)CC2SC(=NC3CCCCC3)NC2=O)c1 (stereo unspecified)	5	-0.22	74*	-2	-5	2
COc1ccc(C(=O)OCC(=O)c2ccc(C3CCCCC3)cc2)cc1	3	-0.35	40	-3	0	-1
O=C1N/C(=N\N=C\c2cccs2)SC1Cc1cccc(Cl)c1 (stereo unspecified)	-10	0.24	88*	-5	1	0
COC(=O)c1ccc(COc2ccccc2/C=N/Nc2cccc(C(=O)O)c2)cc1	-10	0.14	15	2	/	/

Screening results from PubChem.
